iPSC survival up: enhancers of human iPSC single-cell survival; hiPSC single-cell survival, ATPlite luminescence; 100% = ROCK inhibitor wells, 0% = DMSO; survival enhancement, % at 20 µM; 360,000 compounds, 0.044% hits; in the data active means survival enhancement above about 18%;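 further: cells exposed to compounds for 16 hours before the ATP read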
Exocytosis inh: lytic granule exocytosis inhibition; TALL-104 LAMP-1 surface exposure, flow cytometry; cells stimulated with thapsigargin and PMA; AID 651702; inhibition, % at 10 µM; 360,000 compounds, 0.66% hits;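 active means inhibition above about 55%, limit read from the data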
MC4R antagonist: human MC4R antagonism in cAMP assay. P32245. MC4R-expressing cells, MTII-stimulated cAMP, LANCE TR-FRET. inhibition, % at 6.5 µM. 360,000 compounds, 0.48% hits. AID 540295;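 active means inhibition above its plate's cutoff, the mean of tested wells on that plate plus 3 SD, cut at about 29% in these data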;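 further: 0% = Melanotan II alone and 100% = Melanotan II plus saturating MCL0020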
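Assay system: human MC4R-expressing U2OS cells; reagent: Melanotan II stimulation of cells; dosing: 6.5 µM single dose; timing: compound 30 min, challenge 1 h, detection 1 h; signal: TR-FRET cAMP assay; replicates: one well per compound, no replicates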
ABCB6 inh MLPCN: inhibitors of human ABC transporter ABCB6 | Q9NP58 | K562-ABCB6 porphyrin accumulation, flow cytometry, 1 h; stronger effect = lower value | fluorescence ratio to DMSO, % at 10 µM | 360,000 compounds, 0.19% hits | AID 602162;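 active means fluorescence ratio to DMSO below 75%, the collection mean minus 3 SD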;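 further: signal is porphyrin accumulated inside mitochondria; 100% equals median channel fluorescence of DMSO control wells; lower ratio means ABCB6 inhibition with less porphyrin fluorescence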
Target sequence (Q9NP58 whole entry, looked up): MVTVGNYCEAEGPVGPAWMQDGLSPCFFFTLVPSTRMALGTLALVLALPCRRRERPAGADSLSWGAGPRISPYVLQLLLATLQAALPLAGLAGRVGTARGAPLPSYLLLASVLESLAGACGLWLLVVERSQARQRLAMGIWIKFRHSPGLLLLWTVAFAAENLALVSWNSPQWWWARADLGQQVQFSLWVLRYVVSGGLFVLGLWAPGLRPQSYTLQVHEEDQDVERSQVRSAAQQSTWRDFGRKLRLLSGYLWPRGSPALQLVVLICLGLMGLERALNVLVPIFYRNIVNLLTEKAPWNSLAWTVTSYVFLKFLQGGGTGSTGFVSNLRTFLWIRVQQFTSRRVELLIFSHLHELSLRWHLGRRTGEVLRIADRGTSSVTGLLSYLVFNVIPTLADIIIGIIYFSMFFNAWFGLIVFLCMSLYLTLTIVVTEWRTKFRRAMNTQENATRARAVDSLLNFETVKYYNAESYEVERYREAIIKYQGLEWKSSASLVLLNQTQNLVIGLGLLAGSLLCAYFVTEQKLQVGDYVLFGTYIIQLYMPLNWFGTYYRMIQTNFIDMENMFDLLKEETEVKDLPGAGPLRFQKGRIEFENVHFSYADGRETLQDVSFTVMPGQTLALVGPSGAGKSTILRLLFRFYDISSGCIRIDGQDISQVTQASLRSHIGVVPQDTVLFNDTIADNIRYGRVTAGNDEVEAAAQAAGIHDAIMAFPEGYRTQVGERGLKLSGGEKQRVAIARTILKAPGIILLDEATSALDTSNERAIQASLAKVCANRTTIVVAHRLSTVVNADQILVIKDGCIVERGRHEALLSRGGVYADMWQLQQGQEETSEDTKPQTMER
MC4R barr agon: human MC4R agonism via beta-arrestin; P32245; U2OS MC4R beta-arrestin complementation, luminescence; percent of melanotan II response, DMSO zero; activation, % at 8.9 µM; 360,000 compounds, 0.98% hits;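 active means activation above a per-plate cutoff, the mean activation of sample wells on that plate plus 3 SD, cut at about 8% in these data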
Tb MetRS inh: Trypanosoma brucei MetRS inhibition; purified T. brucei MetRS, ATP depletion, Kinase-Glo luminescence; inhibition, % at 11.9 µM; 360,000 compounds, 0.4% hits;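 active means inhibition above a per-plate cutoff of the control wells' mean inhibition plus 3 SD, cut at about 5.5% in these data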;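 further: 0% = DMSO wells median and 100% = median of wells with control inhibitor compound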
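Measured by: Kinase-Glo luciferase luminescence reporting remaining unconsumed ATP. Material: purified T. brucei MetRS enzyme. Doses: 11.9 µM compound single dose, 0.9% DMSO. Medium: HEPES buffer containing pyrophosphatase, BSA, spermine, DTT. Times: 15 min preincubation, 2 h reaction, all 25 °C. Reagent: methionine, ATP and bulk E. coli tRNA.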
TbMetRS confirm: Trypanosoma brucei MetRS inhibition confirmed | shares compounds with Tb MetRS inh | T. brucei MetRS enzyme, luminescence (ATP depletion) | inhibition, % at 11.9 µM | 1,400 compounds, 93% hits | AID 624412; in the data active means inhibition above about 7%
Jurkat tox: kills Jurkat cells in T. brucei MetRS counterscreen; inhibition, % at 8.3 µM; Jurkat cells viability, ATP luminescence; 1,400 compounds, 12% hits; shares compounds with Tb MetRS inh; in the data active means inhibition above about 15%;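 further: 0% = vehicle and 100% = reference inhibitor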
TbMetRS FP orth: inhibits T. brucei methionyl tRNA synthetase in orthogonal FP test | shares compounds with Tb MetRS inh | purified T. brucei MetRS, fluorescence polarization | inhibition, % at 11.9 µM | 1,400 compounds, 44% hits; in the data active means inhibition above about 17%;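 further: 0% = vehicle wells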
Starred values were filed as active, the others as inactive; nt = no result shown. A selection: hits, their analogues and other compounds. The true share with any hit is near 2.6%.

SMILES | iPSC survival up | Exocytosis inh | MC4R antagonist | ABCB6 inh MLPCN | MC4R barr agon | Tb MetRS inh | TbMetRS confirm | Jurkat tox | TbMetRS FP orth
CCOC(=O)N1CCN(C(=O)CCC(=O)c2ccc(OCC)cc2)CC1 | 0 | -6 | 6 | 99 | -1 | 1 | nt | nt | nt
COc1ccc(OC)c(-n2c(SCC(N)=O)nnc2-c2c[nH]c3ccccc23)c1 | 0 | 0 | 0 | 94 | 0 | 9.7* | 20* | 6 | 10
Nc1c(Cl)ncnc1Nc1ccc(C(=O)O)cc1 | 0 | -8 | -5 | 100 | 0 | 46* | 74* | -7 | 46*
CCc1ccc(-c2nc(CS(=O)CC(=O)NCc3ccccc3)c(C)o2)cc1 (centres undefined) | 0 | -2 | 7 | 79 | -2 | 0 | nt | nt | nt
O=C(CCC(=O)Nc1ccccc1Cl)NNC(=O)C1CCCCC1 | -1 | 3 | 6 | 95 | -2 | 0 | nt | nt | nt
COc1ccc(OC)c(-n2c(SC)nnc2-c2c[nH]c3ccccc23)c1 | 6 | -11 | 13 | 101 | 2 | 9.7* | 25* | 2 | 11
CCOC(=O)C1(CCOc2ccccc2)CCN(Cc2cccc3c2OCO3)CC1 | 0 | 16 | 11 | 90 | 2 | -1 | nt | nt | nt
CC(=O)/C=C(\C)Nc1c(C)n(C)n(-c2ccccc2)c1=O | -1 | -1 | -3 | 96 | -4 | -1 | nt | nt | nt
CCOc1ccc(CCNC(=O)C2CCCN2C(=O)OCc2ccccc2)cc1OCC (centres undefined) | -3 | 19 | -2 | 99 | 1 | -2 | nt | nt | nt
CCSc1nc(C2CC2)cc(-c2ccco2)c1C#N | 0 | 2 | 3 | 100 | -1 | -1 | nt | nt | nt
O=C1[C@@H]2Cc3c([nH]c4ccccc34)C(c3cccc([N+](=O)[O-])c3)N2C(=O)CN1C1CCN(Cc2ccccc2)CC1 (some centres undefined) | 0 | 16 | 26 | 95 | 3 | 91* | 94* | 0 | 74*
CCCCN(C(=O)CC1CCCCC1)c1c(N)n(CC(C)C)c(=O)[nH]c1=O | 0 | 0 | 2 | 89 | -1 | 0 | nt | nt | nt
COc1ccc(/C=C(/C#N)c2cccnc2)cc1OC | 4 | -8 | -5 | 102 | 1 | 16* | 21* | -5 | 15
O=C(NCCC(=O)N1CCc2ccccc21)c1ccccc1Cl | 0 | 4 | 0 | 91 | 1 | -1 | nt | nt | nt
CCS(=O)(=O)N1CCN(c2ccc(Cl)cc2[N+](=O)[O-])CC1 | 2 | 7 | 1 | 93 | -2 | 5.7* | 14* | 8 | 7
COc1ccc(OCc2nnc(SCC(=O)Nc3ccccc3F)o2)cc1 | 0 | -2 | -3 | 96 | 0 | 0 | nt | nt | nt
CC(=O)c1ccccc1NCC(=O)Nc1ccc(C)cc1 | 0 | 4 | 11 | 96 | -3 | 0 | nt | nt | nt
O=C(NCc1nc2ccccc2[nH]1)c1cccc(S(=O)(=O)N2CCOCC2)c1 | 0 | 0 | 13 | 104 | -2 | 65* | 94* | 7 | 58*
CC(=O)c1c[nH]c(C(=O)NCc2cccc(C(F)(F)F)c2)c1 | 0 | -10 | 10 | 94 | 0 | 92* | 94* | 0 | 78*
COc1ccccc1C1CC(c2ccc(Cl)cc2Cl)Nc2nc(N)nn21 (centres undefined) | -1 | 0 | 21 | 94 | 0 | 6.6* | 15* | 0 | 7
CCn1c(SCC(=O)N/N=C(\C)c2ccco2)nnc1-c1ccccc1 | 0 | 8 | 2 | 104 | 0 | 0 | nt | nt | nt
O=C(NCc1cc(Cl)cc(Cl)c1)c1csc([C@@H]2O[C@H](CO)[C@H](O)[C@H](O)[C@H]2O)n1 | 0 | 1 | 0 | 100 | 0 | 8.7* | 31* | -8 | 7
O=C(C1=C[C@@H](c2ccc(Br)cc2)C[C@@H](OCCCCO)O1)N1CCN(Cc2ccc3c(c2)OCO3)CC1 | -1 | -2 | 9 | 97 | 1 | 9.0* | 31* | 5 | 9
O=C(Cc1ccccc1)Nc1ccc(C(=O)Nc2ccc(O)cc2)cc1 | 0 | -1 | 1 | 98 | 0 | 0 | nt | nt | nt
CC(O)(c1cccnc1)c1nc(-c2ccc3ccccc3c2)cs1 (centres undefined) | -1 | -5 | -2 | 98 | -2 | 0 | nt | nt | nt

Compound activity (PubChem BioAssay)
